What was measured:
Rattus norvegicus [1] = assay: Tested for the ability to decrease lesion area in the colon of the TNB/ethanol-induced chronic colitis rats at the dosage of 100 mg/kg/day; format: functional
Procedure, shortened: (§1)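 TNB/ethanol colitis rats dosed orally (0.5% MC suspension) once daily for 11 days from day 3, killed day 14. Ethanol-only group as baseline. Colonic MPO activity measured; lesion area (mm²/colon) by stereomicroscope. % inhibition = [1 − (test − ethanol)/(control − ethanol)] × 100. Mean ± SEM.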

[2] = molecular target: T1, Polyunsaturated fatty acid 5-lipoxygenase (Rattus norvegicus, UniProt P12527); assay: Inhibitory activity against the production of leukotriene B4 (LTB4) in glycogen-induced peritoneal cells of rat; format: functional
T1 sequence (P12527 whole entry): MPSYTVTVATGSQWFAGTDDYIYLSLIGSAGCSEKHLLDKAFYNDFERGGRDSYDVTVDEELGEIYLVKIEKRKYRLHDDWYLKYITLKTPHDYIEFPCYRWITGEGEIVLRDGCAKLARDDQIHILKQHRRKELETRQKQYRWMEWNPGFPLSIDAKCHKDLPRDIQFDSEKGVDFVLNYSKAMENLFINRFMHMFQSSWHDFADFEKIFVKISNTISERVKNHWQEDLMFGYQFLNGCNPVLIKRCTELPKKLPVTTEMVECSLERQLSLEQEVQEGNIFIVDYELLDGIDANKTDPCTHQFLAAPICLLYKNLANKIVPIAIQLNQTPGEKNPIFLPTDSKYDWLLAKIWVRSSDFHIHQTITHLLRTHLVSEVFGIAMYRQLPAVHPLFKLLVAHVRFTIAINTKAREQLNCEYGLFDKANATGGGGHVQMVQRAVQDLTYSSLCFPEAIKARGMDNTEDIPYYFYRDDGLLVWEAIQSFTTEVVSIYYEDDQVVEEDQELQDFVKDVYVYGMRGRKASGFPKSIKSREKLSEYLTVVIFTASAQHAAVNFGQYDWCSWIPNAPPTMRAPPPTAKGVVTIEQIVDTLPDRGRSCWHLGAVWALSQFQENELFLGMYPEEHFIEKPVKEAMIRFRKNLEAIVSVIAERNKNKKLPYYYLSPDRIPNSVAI
Procedure, shortened: (§2)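 Peritoneal leukocytes elicited in male F344 rats by ip 6% glycogen, suspended in Ca/Mg-free HBSS (5 × 10⁶ cells/mL). Cells preincubated 5 min at 37 °C with compound or vehicle (0.1% DMSO/0.1% BSA), stimulated with A23187 (4 μM, 10 min, 37 °C), stopped with BW755C. LTB₄, TXB₂ and PGE₂ in supernatant by radioimmunoassay. Duplicate points; IC50 by probit analysis.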

Thromboxane-A synthase [3] = molecular target: T2, Thromboxane-A synthase (Rattus norvegicus, UniProt P49430); assay: Inhibitory activity against the production of thromboxane B2 (TXB2) in glycogen-induced peritoneal cells of rat; format: functional; procedure, shortened: as §2
T2 sequence (P49430 whole entry): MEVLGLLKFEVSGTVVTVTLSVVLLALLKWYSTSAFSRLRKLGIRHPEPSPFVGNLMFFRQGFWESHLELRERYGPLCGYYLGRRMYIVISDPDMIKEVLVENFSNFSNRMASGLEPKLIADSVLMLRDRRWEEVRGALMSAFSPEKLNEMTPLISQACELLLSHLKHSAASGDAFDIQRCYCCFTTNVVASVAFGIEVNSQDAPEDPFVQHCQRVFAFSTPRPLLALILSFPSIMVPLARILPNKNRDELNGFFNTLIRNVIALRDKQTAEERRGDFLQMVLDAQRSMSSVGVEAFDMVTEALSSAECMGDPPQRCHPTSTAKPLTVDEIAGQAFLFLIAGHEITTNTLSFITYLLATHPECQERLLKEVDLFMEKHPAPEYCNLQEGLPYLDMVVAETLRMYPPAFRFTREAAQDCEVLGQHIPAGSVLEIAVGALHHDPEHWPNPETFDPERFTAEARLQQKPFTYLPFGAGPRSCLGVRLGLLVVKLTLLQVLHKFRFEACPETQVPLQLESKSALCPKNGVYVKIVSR

[4] = molecular target: Cyclooxygenase (Rattus norvegicus); assay: Inhibitory activity against the production of prostaglandin E2 (PGE2) in glycogen-induced peritoneal cells of rat
Homo sapiens [5] = species: Homo sapiens; assay: Tested for inhibitory activity against the production of thromboxane B2 (TXB2) in human whole blood; format: functional, organism-based
Procedure, shortened: (§3)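 Heparinized (10 U/mL) fresh blood from healthy volunteers, 0.4 mL aliquots, preincubated 5 min at 37 °C with compound or vehicle (0.1% DMSO/0.1% BSA). A23187 (40 μM) added for 20 min. LTB₄, TXB₂, PGE₂ in plasma by radioimmunoassay. Duplicate points; IC50 by probit analysis.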

[6] = Tested for inhibitory activity against thromboxane B2 (TXB2) in human platelets
Procedure, shortened: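 Washed human platelets (3 × 10⁸ cells/mL) in Tris-HCl-saline, pH 7.4, with 10 μM indomethacin. Preincubated 5 min at 25 °C with compound, PGH₂ (1 μg/mL) for 3 min at 25 °C, citrate/ethanol stop. TXB₂ in supernatant by radioimmunoassay. Duplicate points; IC50 by probit analysis.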

Homo sapiens [7] = species: Homo sapiens; assay: Tested for inhibitory activity against the production of leukotriene B4 (LTB4) in human whole blood; format: functional, organism-based; procedure, shortened: as §3
[8] = molecular target: T1, Polyunsaturated fatty acid 5-lipoxygenase; assay: Tested for inhibitory activity against 5-lipoxygenase in microsome of RBL-1 cells; format: cell-based
Procedure, shortened: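 RBL-1 cells sonicated at 0 °C in 50 mM phosphate, pH 7.4, with 0.25 M sucrose and 1 mM EDTA. Homogenate preincubated 5 min at 37 °C with compound plus 2 mM glutathione, then arachidonic acid (0.2 mM) for 10 min at 37 °C. Formic acid stop, CHCl₃/MeOH extraction, 5-HETE by HPLC. Duplicate points; IC50 by probit analysis.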

Thromboxane-A synthase [9] = molecular target: T3, Thromboxane-A synthase (Homo sapiens, UniProt P24557); assay: Tested for inhibitory activity against thromboxane A2 (TXA2) synthetase in microsome of human platelets
T3 sequence (P24557 whole entry): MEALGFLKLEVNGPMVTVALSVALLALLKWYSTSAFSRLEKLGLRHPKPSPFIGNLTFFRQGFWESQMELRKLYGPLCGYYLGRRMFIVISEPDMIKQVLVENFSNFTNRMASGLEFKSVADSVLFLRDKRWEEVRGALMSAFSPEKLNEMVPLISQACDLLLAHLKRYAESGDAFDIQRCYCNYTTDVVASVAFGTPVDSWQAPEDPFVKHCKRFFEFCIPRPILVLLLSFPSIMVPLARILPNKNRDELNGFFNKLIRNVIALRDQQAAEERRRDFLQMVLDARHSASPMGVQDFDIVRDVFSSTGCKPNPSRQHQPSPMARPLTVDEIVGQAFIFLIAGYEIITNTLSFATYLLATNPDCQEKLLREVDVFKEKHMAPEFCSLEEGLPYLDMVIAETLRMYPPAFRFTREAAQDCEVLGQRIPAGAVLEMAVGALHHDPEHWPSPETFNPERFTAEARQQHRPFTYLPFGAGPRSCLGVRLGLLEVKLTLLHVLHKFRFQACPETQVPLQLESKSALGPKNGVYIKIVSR
Procedure, shortened: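 Platelet microsome fraction (105000g) resuspended in 50 mM Tris-HCl-saline, pH 7.4, with 10 μM indomethacin. 20 μg protein preincubated 5 min at 25 °C with compound, PGH₂ (1 μg/mL) for 1 min at 25 °C, citric acid/ethanol stop. TXB₂ by radioimmunoassay. Duplicate points; IC50 by probit analysis.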

Homo sapiens [10] = species: Homo sapiens; assay: Tested for inhibitory activity against the production of prostaglandin E2 (PGE2) in human whole blood; format: functional, organism-based; procedure, shortened: as §3
[11] = Tested for the suppression ratio, the difference between the amount of TXB2 produced in the test groups and the control group at the dosage of 100 mg/kg; format: functional
Procedure, shortened: (§4)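 Male F344 rats (9 weeks, fasted 2 days) given a single intracolonic dose of 30 mg TNB in 0.25 mL 50% ethanol. Day 7: one oral dose in 0.5% MC, or vehicle. Killed 6 h later; colon incubated with A23187 (2 μg/mL) in Tyrode, 15 min, 37 °C. Eicosanoids by radioimmunoassay. Suppression versus vehicle controls; mean ± SEM.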

[12] = Tested for the suppression ratio, the difference between the amount of LTB4 produced in the test groups and the control group at the dosage of 100 mg/kg; format: functional; procedure, shortened: as §4
[13] = Tested for the suppression ratio, the difference between the amount of PGE-2 produced in the test groups and the control group at the dosage of 100 mg/kg; format: functional; procedure, shortened: as §4
Homo sapiens [14] = species: Homo sapiens; assay: Tested for inhibitory activity against leukotriene B4 (LTB4) in human neutrophils; format: functional, organism-based
Procedure, shortened: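 Human blood neutrophils from heparinized blood (dextran sedimentation, Percoll gradient), 1 × 10⁶ cells/mL in Ca/Mg-free HBSS. Preincubated 5 min at 37 °C with compound or vehicle, A23187 (4 μM) for 10 min. LTB₄ in cell-free supernatant by radioimmunoassay. Duplicate points; IC50 by probit analysis.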

Rattus norvegicus [15] = assay: Tested for the ability to decrease lesion area in the colon of the TNB/ethanol-induced chronic colitis rats at the dosage of 500 mg/kg/day; format: functional; procedure, shortened: as §1

Row | SMILES | IC50 [2] [nM] | IC50 (Thromboxane-A synthase [3]) [nM] | IC50 [4] [nM] | inhibition in vivo at 100 mg/kg/day (Rattus norvegicus [1]) [%] | other results
1 | CCc1c(O)c(OC)c(Cc2cccnc2)c2nc(NC)sc12 | < 100 | 330 | > 100000 |  | 
2 | CNc1nc2c(Cc3cccnc3)c(C)c(O)c(C)c2s1 |  |  |  | 39 | IC50 (Homo sapiens [5]): 1100 nM; IC50 [6]: 80 nM; IC50 (Homo sapiens [7]): 830 nM; IC50 [8]: 230 nM; IC50 (Thromboxane-A synthase [9]): 9 nM; IC50 (Homo sapiens [10]): > 90000 nM
3 | Cc1c(O)c(C)c2sc(NCc3ccc(S(N)(=O)=O)cc3)nc2c1C |  |  |  |  | IC50 (Homo sapiens [5]): 42000 nM; IC50 [6]: > 100000 nM; IC50 (Homo sapiens [7]): 24000 nM; Suppression ratio [11]: 0%; Suppression ratio [12]: 86%; IC50 [8]: 210 nM; Suppression ratio [13]: 0%; IC50 (Homo sapiens [10]): > 100000 nM
4 | CNc1nc2c(Cc3cccnc3)c(OC)c(O)c(C)c2s1 | 170 | 1300 |  |  | 
5 | CCCNc1nc2c(Cc3cccnc3)c(C)c(O)c(C)c2s1.Cl.Cl | < 100 | 90 | > 100000 |  | 
6 | CNc1nc2c(C)c(Cc3cccnc3)c(O)c(C)c2s1.Cl.Cl | 300 | < 100 | > 100000 |  | 
7 | Cc1c(O)c(Cc2cccnc2)c2sc(N)nc2c1C.Cl.Cl | 250 | 5300 | > 100000 |  | 
8 | COc1c(O)c(C)c2sc(N)nc2c1Cc1cccnc1.Cl.Cl | 170 | 110 | > 100000 |  | 
9 | Cc1c(O)c(C)c2sc(N)nc2c1Cc1cccnc1 | 190 | 2 |  |  | 
10 | CCc1c(O)c(OC)c(Cc2cccnc2)c2nc(N)sc12 | 150 | 180 |  |  | 
11 | Oc1cc(-c2ccccc2)c2nc(NCc3cccnc3)sc2c1 | 7000 | 1400 | 9600 |  | 
12 | O=C(O)c1cc(/N=N/c2ccc(S(=O)(=O)Nc3ccccn3)cc2)ccc1O [SULFASALAZINE] |  |  |  |  | inhibition in vivo at 500 mg/kg/day (Rattus norvegicus [15]): 16%

Now from value to molecule, other results behind:

Row | IC50 [2] [nM] | IC50 (Thromboxane-A synthase [3]) [nM] | IC50 [4] [nM] | SMILES | inhibition in vivo at 100 mg/kg/day (Rattus norvegicus [1]) [%] | other results
13 | < 100 | 2000 |  | Cc1c(O)c(C)c2sc(NCc3cccnc3)nc2c1C | 81 | 
14 | < 100 | 2000 | > 100000 | CCNc1nc2c(C)c(C)c(O)c(Cc3cccnc3)c2s1 | 64 | IC50 (Homo sapiens [5]): 34800 nM; IC50 [6]: 4300 nM; IC50 (Homo sapiens [7]): 500 nM; Suppression ratio [11]: 53%; Suppression ratio [12]: 89%; IC50 [8]: 270 nM; IC50 (Thromboxane-A synthase [9]): 810 nM; Suppression ratio [13]: 41%; IC50 (Homo sapiens [10]): > 100000 nM
15 | 230 | 650 | > 100000 | CCNc1nc2c(C)c(Cc3cccnc3)c(O)c(C)c2s1 | 48 | IC50 [6]: 2300 nM; Suppression ratio [11]: 67%; Suppression ratio [12]: 83%; IC50 (Thromboxane-A synthase [9]): 390 nM; Suppression ratio [13]: 8%
16 | < 100 | 4400 |  | Cc1cc(O)c(C)c2sc(NCc3cccnc3)nc12 | 71 | 
17 | 1600 | 4000 | 5500 | Cc1c(O)c2ccccc2c2nc(NCc3cccnc3)sc12 |  | 
18 | < 100 | 100 |  | CCNc1nc2c(Cc3cccnc3)c(C)c(O)c(C)c2s1 | 57 | IC50 (Homo sapiens [5]): 560 nM; IC50 [6]: 60 nM; IC50 (Homo sapiens [7]): 1100 nM; IC50 [8]: 910 nM; IC50 (Thromboxane-A synthase [9]): 10 nM; IC50 (Homo sapiens [10]): > 91000 nM; IC50 (Homo sapiens [14]): < 100 nM
19 | 90 | 5500 |  | COc1cc2nc(NCc3cccnc3)sc2c(OC)c1O |  | 

Source: ChEMBL document CHEMBL1127462, “Novel dual inhibitors of 5-lipoxygenase and thromboxane A2 synthetase: synthesis and structure-activity relationships of 3-pyridylmethyl-substituted 2-amino-6-hydroxybenzothiazole derivatives” (J Med Chem, 1994)
